Measured values: ChEMBL document CHEMBL5678798 (Clin Cancer Res, 2009)
The source made the active and inactive calls. The calls are words filed in the database; no cut-off is given here.

Key:
[1] = molecular target: Dual specificity mitogen-activated protein kinase kinase 7 (Homo sapiens) (UniProt O14733); assay: Inhibition of N-terminal GST-tagged recombinant human MKK7beta (2 to end residues) expressed in Escherichia coli at 0.3 uM by filter binding assay relative to control
Outline: (§1)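 Outsourced single-concentration screen in a commercial panel of 233 protein kinases, run as radiometric filter-binding activity assays. Test agent was tested at 0.3 or 3 µmol/L, as given in each line, from a 10 mmol/L DMSO stock. Activity is expressed as percent inhibition relative to control.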

[2] = molecular target: Phosphatidylinositol 4,5-bisphosphate 3-kinase catalytic subunit alpha isoform (Homo sapiens, UniProt P42336); assay: Inhibition of PI3Kalpha (unknown origin)
Sequence of Phosphatidylinositol 4,5-bisphosphate 3-kinase catalytic subunit alpha isoform (P42336 whole entry, canonical isoform): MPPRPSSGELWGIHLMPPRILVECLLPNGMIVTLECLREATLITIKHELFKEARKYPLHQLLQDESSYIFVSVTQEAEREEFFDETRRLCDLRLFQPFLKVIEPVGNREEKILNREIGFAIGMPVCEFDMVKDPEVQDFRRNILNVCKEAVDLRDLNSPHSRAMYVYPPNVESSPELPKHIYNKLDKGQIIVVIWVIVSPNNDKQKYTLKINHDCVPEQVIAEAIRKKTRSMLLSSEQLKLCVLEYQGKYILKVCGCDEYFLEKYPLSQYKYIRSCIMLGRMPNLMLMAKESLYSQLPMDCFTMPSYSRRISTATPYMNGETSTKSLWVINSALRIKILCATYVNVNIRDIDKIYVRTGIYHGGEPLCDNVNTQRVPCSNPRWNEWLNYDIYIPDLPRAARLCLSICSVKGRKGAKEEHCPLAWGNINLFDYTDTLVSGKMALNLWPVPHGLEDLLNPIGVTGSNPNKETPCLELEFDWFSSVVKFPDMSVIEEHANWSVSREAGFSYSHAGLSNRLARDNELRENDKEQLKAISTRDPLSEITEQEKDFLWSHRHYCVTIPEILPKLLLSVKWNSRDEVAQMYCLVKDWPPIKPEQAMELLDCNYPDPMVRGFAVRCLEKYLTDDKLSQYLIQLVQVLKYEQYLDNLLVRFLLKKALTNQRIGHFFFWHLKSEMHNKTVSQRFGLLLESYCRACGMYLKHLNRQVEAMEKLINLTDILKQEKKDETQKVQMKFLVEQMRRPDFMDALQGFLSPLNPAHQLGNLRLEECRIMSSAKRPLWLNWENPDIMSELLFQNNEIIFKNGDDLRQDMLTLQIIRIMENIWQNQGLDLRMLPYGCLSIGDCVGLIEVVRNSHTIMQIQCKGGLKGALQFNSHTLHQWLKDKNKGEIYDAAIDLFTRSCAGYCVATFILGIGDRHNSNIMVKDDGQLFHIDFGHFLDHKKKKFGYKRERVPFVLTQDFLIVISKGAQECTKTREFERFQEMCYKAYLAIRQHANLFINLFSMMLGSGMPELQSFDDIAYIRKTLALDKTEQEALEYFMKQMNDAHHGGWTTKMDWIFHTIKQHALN

[3] = molecular target: Serine/threonine-protein kinase D2 (PRKD2) (Homo sapiens) (UniProt Q9BZL6); assay: Inhibition of N-terminal His6 tagged, recombinant full-length human PKD2 expressed in Sf21 cells at 0.3 uM by filter binding assay relative to control
[4] = molecular target: Fibroblast growth factor receptor 1 (Homo sapiens, UniProt P11362); assay: Inhibition of N-terminal GST-tagged recombinant human FGFR1 (456 to 765 residues) expressed in baculovirus infected Sf21 cells by filter binding assay
[5] = molecular target: Serine/threonine-protein kinase DCLK2 (Homo sapiens) (UniProt Q8N568); assay: Inhibition of N-terminal 6His-tagged recombinant human DCAMKL2 (376 to end residues) expressed in baculovirus infected Sf21 cells at 3 uM by filter binding assay relative to control; outline: as §1
Sequence of Serine/threonine-protein kinase DCLK2 (Homo sapiens) (Q8N568 whole entry): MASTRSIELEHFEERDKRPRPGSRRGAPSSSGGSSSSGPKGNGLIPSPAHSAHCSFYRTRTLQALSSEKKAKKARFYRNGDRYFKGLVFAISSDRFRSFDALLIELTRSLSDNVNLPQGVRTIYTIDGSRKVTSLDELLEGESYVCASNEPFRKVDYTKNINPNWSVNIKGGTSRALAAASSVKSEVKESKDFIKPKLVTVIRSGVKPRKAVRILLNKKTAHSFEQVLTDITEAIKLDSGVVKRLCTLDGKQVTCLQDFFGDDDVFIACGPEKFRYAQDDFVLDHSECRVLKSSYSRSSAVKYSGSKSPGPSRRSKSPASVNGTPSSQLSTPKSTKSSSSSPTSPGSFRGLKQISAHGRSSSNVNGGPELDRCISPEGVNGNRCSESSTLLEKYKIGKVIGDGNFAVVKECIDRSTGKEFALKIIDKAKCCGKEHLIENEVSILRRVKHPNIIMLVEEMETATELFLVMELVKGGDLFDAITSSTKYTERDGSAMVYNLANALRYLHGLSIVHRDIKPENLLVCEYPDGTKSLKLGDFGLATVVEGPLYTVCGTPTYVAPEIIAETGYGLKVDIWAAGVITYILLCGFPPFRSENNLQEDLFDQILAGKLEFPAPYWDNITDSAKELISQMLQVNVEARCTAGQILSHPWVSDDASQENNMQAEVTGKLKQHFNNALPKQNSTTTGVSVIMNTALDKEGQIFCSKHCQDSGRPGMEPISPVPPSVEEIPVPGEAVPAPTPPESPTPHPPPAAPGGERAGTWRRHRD

[6] = molecular target: cGMP-dependent protein kinase 1 (Homo sapiens) (UniProt Q13976); assay: Inhibition of N-terminal 6His-tagged recombinant full-length human PKG1beta expressed in baculovirus infected Sf21 cells at 3 uM by filter binding assay relative to control
Outline: (§2)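 KinaseProfiler panel of 233 kinases: radiometric filter-binding activity assays with compound at 0.3 or 3 µmol/L. Read-out is percent inhibition.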

[7] = molecular target: Tyrosine-protein kinase JAK2 (Homo sapiens, UniProt O60674); assay: Inhibition of JAK2 (unknown origin)
Sequence of Tyrosine-protein kinase JAK2 (O60674 whole entry): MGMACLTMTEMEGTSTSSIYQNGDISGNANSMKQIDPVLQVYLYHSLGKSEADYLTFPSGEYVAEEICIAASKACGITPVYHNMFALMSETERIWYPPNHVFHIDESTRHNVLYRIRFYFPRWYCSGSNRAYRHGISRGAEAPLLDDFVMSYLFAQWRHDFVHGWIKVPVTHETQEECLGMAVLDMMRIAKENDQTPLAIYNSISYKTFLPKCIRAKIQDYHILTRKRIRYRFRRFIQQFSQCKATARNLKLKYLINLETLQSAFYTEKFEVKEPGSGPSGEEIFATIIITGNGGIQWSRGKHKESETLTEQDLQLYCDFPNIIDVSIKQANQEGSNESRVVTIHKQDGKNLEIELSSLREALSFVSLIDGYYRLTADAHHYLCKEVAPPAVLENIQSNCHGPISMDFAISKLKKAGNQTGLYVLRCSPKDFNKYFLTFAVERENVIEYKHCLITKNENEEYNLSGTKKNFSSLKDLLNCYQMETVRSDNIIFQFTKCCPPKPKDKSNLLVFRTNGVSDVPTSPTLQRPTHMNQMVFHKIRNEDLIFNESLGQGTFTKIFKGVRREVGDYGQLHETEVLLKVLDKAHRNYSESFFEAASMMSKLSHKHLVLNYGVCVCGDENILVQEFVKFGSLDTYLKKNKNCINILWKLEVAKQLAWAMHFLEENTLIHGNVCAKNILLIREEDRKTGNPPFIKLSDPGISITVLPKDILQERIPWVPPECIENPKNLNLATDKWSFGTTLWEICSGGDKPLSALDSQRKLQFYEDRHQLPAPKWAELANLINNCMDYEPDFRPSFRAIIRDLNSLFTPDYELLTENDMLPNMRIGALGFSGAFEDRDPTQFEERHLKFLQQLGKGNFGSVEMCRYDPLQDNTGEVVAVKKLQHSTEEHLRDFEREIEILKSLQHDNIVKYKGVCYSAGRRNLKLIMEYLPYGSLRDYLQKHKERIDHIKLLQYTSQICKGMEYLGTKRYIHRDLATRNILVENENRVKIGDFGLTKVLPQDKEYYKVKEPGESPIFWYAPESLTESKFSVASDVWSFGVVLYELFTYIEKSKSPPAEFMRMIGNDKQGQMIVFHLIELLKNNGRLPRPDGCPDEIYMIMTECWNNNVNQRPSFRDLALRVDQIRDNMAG

COLO 205 = assay: In vivo inhibition of IGF1R in human COLO 205 cells xenografted in IGF1-stimulated po dosed nu/nu CD-1 mouse assessed as reduction in IGF1R phosphorylation pretreated for 4 hrs followed by IGF1 stimulation and measured after 15 min by radioimmunoprecipitation assay; assay type: functional, organism-based; conditions: dose 1-60 mg/kg, time 4.17 hrs, in the assay text read “measured after 10 min” for “measured after 15 min”
Outline: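 Female nu/nu CD-1 mice, three per group, bearing ~500 mm3 tumors, given one oral dose of compound or vehicle. At 4 h, 10 µg hIGF-I i.v. via tail vein; saline controls. Tumor and blood taken 10 min later. Tumor lysates in RIPA captured on anti-IGF-IR plates and probed with europium anti-phosphotyrosine. Phospho/total IGF-IR expressed as % of ligand-stimulated control. Blood levels by LC-MS/MS.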

KARPAS-299 = assay: Antiproliferative activity against human KARPAS-299 cells assessed as reduction in cell viability after 72 hrs by CellTiter-Glo assay; assay type: functional, cell-based; conditions: KARPAS-299, 72 h
Outline: (§3)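 Cells seeded in 96-well plates, left overnight at 37°C, then exposed to a range of test concentrations for 72 h. Viability read by CellTiter-Glo luminescence; IC50 from four-parameter curve fit. Lines kept at 37°C, 5% CO2, in recommended growth medium.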

[8] = molecular target: Tyrosine-protein kinase ITK/TSK (Homo sapiens, UniProt Q08881); assay: Inhibition of ITK (unknown origin)
[9] = molecular target: Fibroblast growth factor receptor 3 (Homo sapiens) (UniProt P22607); assay: Inhibition of N-terminal His6-tagged recombinant human FGFR3 (447 to 761 residues) expressed in Sf21 cells at 3 uM by filter binding assay relative to control
[10] = Antiproliferative activity against human SUPM2 cells assessed as reduction in cell viability after 72 hrs by CellTiter-Glo assay; assay type: functional, cell-based; conditions: SUP-M2, 72 h; outline: as §3
[11] = molecular target: Serine/threonine-protein kinase D1 (Homo sapiens) (UniProt Q15139); assay: Inhibition of N-terminal His6-tagged recombinant full-length human PKCmu expressed in Sf21 cells at 3 uM by filter binding assay relative to control; outline: as §1
Sequence of Serine/threonine-protein kinase D1 (Homo sapiens) (Q15139 whole entry, the tested form may be a part): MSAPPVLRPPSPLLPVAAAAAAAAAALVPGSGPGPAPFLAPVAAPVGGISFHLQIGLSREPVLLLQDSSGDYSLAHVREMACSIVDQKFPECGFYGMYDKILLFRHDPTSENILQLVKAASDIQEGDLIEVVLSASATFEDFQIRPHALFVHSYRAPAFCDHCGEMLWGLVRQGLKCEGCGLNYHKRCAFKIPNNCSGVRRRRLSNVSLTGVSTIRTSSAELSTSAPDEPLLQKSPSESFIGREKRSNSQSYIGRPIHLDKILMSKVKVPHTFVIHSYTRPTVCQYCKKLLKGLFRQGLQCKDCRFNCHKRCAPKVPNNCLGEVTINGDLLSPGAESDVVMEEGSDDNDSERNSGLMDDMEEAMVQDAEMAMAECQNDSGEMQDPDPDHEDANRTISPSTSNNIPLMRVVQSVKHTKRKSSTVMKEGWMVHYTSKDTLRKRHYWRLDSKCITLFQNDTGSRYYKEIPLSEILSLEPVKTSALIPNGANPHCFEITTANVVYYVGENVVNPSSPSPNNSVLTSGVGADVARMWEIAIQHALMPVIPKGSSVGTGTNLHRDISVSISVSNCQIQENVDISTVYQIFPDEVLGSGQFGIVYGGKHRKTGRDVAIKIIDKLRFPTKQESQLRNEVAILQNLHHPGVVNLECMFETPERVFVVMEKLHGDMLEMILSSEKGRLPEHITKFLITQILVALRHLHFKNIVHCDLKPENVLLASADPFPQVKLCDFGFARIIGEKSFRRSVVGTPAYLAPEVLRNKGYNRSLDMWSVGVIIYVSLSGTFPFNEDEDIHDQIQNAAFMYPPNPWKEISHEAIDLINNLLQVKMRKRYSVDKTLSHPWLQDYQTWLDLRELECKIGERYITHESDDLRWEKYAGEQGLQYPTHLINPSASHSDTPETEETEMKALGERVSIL

[12] = molecular target: Death-associated protein kinase 3 (Homo sapiens) (UniProt O43293); assay: Inhibition of N-terminal GST tagged recombinant human ZIPK (1 to 290 residues) expressed in Escherichia coli at 3 uM by filter binding assay relative to control; outline: as §1
[13] = molecular target: Testis-specific serine/threonine-protein kinase 1 (Homo sapiens) (UniProt Q9BXA7); assay: Inhibition of 6His-tagged recombinant human full length TSSK1 expressed in baculovirus infected Sf21 cells at 3 uM by filter binding assay relative to control; outline: as §2
[14] = Toxicity in nu/nu CD-1 mouse xenografted with human BXPC-3 cells assessed as reduction in body weight at 30 mg/kg, po for 21 days relative to control; assay type: organism-based; conditions: in vivo, 504 h, time 21 day
NCI-H929 = assay: Induction of cell cycle arrest in human NCI-H929 cells assessed as decrease in cells accumulation at G2/M phase at 0.03 to 10 uM incubated for 24 to 48 hrs by propidium iodide staining based flow cytometric analysis; assay type: functional; conditions: dose 0.03-10 µM, time lower 24.0 hrs, time upper […]
Outline: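 COLO 205, MCF-7 or NCI-H929 cells seeded in 96-well plates overnight at 37°C, then exposed to DMSO or increasing compound concentrations for 24 or 48 h. Fixed and stained with propidium iodide (Vindelov method), then analysed by flow cytometry for sub-G1, G1, S and G2-M fractions. Experiment repeated twice.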

[15] = molecular target: Fibroblast growth factor receptor 4 (Homo sapiens) (UniProt P22455); assay: Inhibition of N-terminal His6-tagged recombinant human FGFR4 (442 to 755 residues) expressed in baculovirus infected Sf21 cells at 0.3 uM by filter binding assay relative to control
Sequence of Fibroblast growth factor receptor 4 (Homo sapiens) (P22455 22-802 limits assumed): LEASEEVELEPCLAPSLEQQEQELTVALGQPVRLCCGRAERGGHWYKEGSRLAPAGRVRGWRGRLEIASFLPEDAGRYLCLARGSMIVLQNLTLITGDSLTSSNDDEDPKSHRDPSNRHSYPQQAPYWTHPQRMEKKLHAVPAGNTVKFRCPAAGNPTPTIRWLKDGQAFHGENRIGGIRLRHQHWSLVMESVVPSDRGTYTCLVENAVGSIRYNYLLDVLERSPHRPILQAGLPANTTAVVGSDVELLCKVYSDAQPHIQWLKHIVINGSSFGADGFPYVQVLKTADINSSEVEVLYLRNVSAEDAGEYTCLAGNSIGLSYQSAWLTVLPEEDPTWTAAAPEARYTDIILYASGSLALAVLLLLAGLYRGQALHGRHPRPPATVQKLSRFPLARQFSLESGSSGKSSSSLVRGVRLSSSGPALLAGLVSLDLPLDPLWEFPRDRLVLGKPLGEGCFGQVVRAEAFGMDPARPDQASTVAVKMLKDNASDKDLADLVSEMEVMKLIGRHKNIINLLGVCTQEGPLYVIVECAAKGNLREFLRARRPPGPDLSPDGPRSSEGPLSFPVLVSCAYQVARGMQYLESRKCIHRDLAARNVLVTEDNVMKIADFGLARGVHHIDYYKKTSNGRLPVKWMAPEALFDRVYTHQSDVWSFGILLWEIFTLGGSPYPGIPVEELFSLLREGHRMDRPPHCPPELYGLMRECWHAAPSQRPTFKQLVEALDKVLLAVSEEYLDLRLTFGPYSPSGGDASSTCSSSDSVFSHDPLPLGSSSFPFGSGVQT

[16] = molecular target: Tyrosine-protein kinase SYK (Homo sapiens, UniProt P43405); assay: Inhibition of SYK (unknown origin)
[17] = molecular target: Ephrin type-A receptor 5 (Homo sapiens) (UniProt P54756); assay: Inhibition of N-terminal His6-tagged human EphA5 expressed in baculovirus infected Sf21 cells at 0.3 uM by filter binding assay relative to control; outline: as §1
[18] = molecular target: Insulin receptor (Mus musculus) (UniProt P15208); conditions: CD-1, dose 30.0 mg/kg, route po, time 21.0 day
MHH-ES-1 = assay: Antiproliferative activity against human MHH-ES-1 cells assessed as reduction in cell viability after 72 hrs by CellTiter-Glo assay; assay type: functional, cell-based; conditions: MHH-ES-1, 72 h; outline: as §3
[19] = molecular target: Serine/threonine-protein kinase BRSK1 (Homo sapiens) (UniProt Q8TDC3); assay: Inhibition of N-terminal 6His-tagged recombinant human BrSK1 (2 to end residues) expressed in baculovirus infected Sf21 cells at 3 uM by filter binding assay relative to control; outline: as §1
[20] = molecular target: Protein kinase C alpha type (Homo sapiens) (UniProt P17252); assay: Inhibition of N-terminal His6 tagged recombinant full-length human PKCalpha expressed in baculovirus infected Sf21 cells at 3 uM by filter binding assay relative to control; outline: as §1

Sequence of Dual specificity mitogen-activated protein kinase kinase 7 (Homo sapiens) (O14733 whole entry): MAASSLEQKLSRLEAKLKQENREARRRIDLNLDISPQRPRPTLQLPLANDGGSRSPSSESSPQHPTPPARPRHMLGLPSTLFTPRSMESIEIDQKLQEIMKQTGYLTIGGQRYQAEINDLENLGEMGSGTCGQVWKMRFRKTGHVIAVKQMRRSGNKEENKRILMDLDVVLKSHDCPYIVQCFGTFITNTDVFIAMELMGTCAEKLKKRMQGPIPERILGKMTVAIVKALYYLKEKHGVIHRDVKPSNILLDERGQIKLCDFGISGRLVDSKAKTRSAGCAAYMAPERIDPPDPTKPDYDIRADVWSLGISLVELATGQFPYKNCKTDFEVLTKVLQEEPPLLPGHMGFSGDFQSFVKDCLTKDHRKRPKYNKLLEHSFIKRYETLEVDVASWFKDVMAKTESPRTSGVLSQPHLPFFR

Compound: CCc1cc(Nc2nccc(-c3c(-c4ccc(OC)c(C(=O)Nc5c(F)cccc5F)c4)nc4ccccn34)n2)c(OC)cc1N1CCC(N2CCN(S(C)(=O)=O)CC2)CC1
- inhibition [1]: 0%
- IC50 [2]: > 10 µM
- inhibition [3]: 4%
- IC50 [4]: 1.88 µM
- inhibition [5]: 0%
- inhibition [6]: 32%
- IC50 [7]: > 16 µM
- inhibition (COLO 205): Dose-Dependent Effect
- IC50 (KARPAS-299): > 30 µM
- IC50 [8]: > 25 µM
- inhibition [9]: 25%
- IC50 [10]: > 30 µM
- inhibition [11]: 1%
- inhibition [12]: 27%
- inhibition [13]: 11%
- Activity [14]: Non-Toxic
- Activity (NCI-H929): Active
- inhibition [15]: 21%
- IC50 [16]: 3.2 µM
- inhibition [17]: 11%
- inhibition [18]: inactive
- IC50 (MHH-ES-1): > 30 µM
- inhibition [19]: 24%
- inhibition [20]: 1%
